Measurements: ChEMBL document CHEMBL1144028, “Novel 2,3-dihydro-1,4-benzoxazines as potent and orally bioavailable inhibitors of tumor-driven angiogenesis” (J Med Chem, 2008)
Converted amounts (≈) assume the structure as drawn.

Key:
[1] = Oral bioavailability in Sprague-Dawley rat at 2 mg/kg, po; type: ADME, organism-based; settings: in vivo
Procedure, shortened: (§1)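 Male Sprague Dawley rats; single dose, 0.5 mg/kg iv or 2 mg/kg po; mean pharmacokinetic parameters reported.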

[2] = AUC (0 to infinity) in Sprague-Dawley rat at 2 mg/kg, po; type: ADME, organism-based; parameters: time infinity, dose 2 mg/kg, route oral; settings: plasma; procedure, shortened: as §1
[3] = Metabolic stability in rat liver microsomes; type: ADME, Microsome; settings: read-out: Stability
Procedure, shortened: (§2)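 In vitro stability on incubation with human or rat liver microsomal preparations.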

[4] = Solubility in simulated intestinal fluid; type: physicochemical
Procedure, shortened: (§3)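 Equilibrium solubility measured in 0.01 N HCl, PBS (pH 7), and simulated intestinal fluid.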

[5] = Half life in Sprague-Dawley rat at 0.5 mg/kg, iv; type: ADME, organism-based; parameters: dose 0.5 mg/kg, route intravenous; settings: in vivo; procedure, shortened: as §1
[6] = Metabolic stability in human liver microsomes; type: ADME, Microsome; settings: read-out: Stability; procedure, shortened: as §2
HUVEC [7] = test: Inhibition of FGF-induced proliferation of HUVEC cells; type: functional, cell-based; settings: Homo sapiens
Procedure, shortened: (§4)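 Human umbilical vein endothelial cell proliferation driven by VEGF or by FGF; IC50 is the mean of two or more separate determinations, each in duplicate.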

[8] = Volume of distribution at steady state in Sprague-Dawley rat at 0.5 mg/kg, iv; type: ADME, organism-based; parameters: dose 0.5 mg/kg, route intravenous; settings: in vivo, read-out: Vdss; procedure, shortened: as §1
[9] = Cmax in Sprague-Dawley rat at 2 mg/kg, po; type: ADME, organism-based; parameters: dose 2 mg/kg, route oral; settings: in vivo; procedure, shortened: as §1
[10] = Solubility in 0.01 N HCl; type: physicochemical; procedure, shortened: as §3
[11] = Tmax in Sprague-Dawley rat at 2 mg/kg, po; type: ADME, organism-based; parameters: dose 2 mg/kg, route oral; settings: in vivo; procedure, shortened: as §1
[12] = target: Hepatocyte growth factor receptor (Homo sapiens, UniProt P08581); test: Inhibition of c-Met
[13] = target: Vascular endothelial growth factor receptor 2 (Homo sapiens, UniProt P35968); test: Inhibition of KDR by HTRF assay
Procedure, shortened: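 KDR read by homogeneous time-resolved fluorescence with a biotinylated gastrin substrate. IC50 is the mean of two or more separate determinations, each in duplicate.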

HUVEC [14] = test: Inhibition of VEGF-induced proliferation of HUVEC cells; type: functional, cell-based; settings: Homo sapiens; procedure, shortened: as §4
[15] = Clearance in Sprague-Dawley rat at 0.5 mg/kg, iv; type: ADME, organism-based; parameters: dose 0.5 mg/kg, route intravenous; settings: in vivo; procedure, shortened: as §1
Angiopoietin-1 receptor = Angiopoietin-1 receptor (Homo sapiens, UniProt Q02763); test: Inhibition of Tie2
[16] = Solubility in PBS at pH 7; type: physicochemical; procedure, shortened: as §3
[17] = target: Tyrosine-protein kinase Lck (Homo sapiens, UniProt P06239); test: Inhibition of Lck
[18] = Cmax in VEGF-soaked disk implanted Sprague-Dawley rat at […]; type: ADME, organism-based; parameters: dose 0.16 mg/kg; settings: in vivo, read-out: ED50
[19] = AUC in VEGF-soaked disk implanted Sprague-Dawley rat at […]; type: ADME, organism-based; parameters: dose 0.16 mg/kg; settings: plasma, read-out: ED50
[20] = simulated intestinal fluid, read-out: Solubility
[21] = 0.01 N HCl, read-out: Solubility

Chain of Hepatocyte growth factor receptor (P08581 whole entry): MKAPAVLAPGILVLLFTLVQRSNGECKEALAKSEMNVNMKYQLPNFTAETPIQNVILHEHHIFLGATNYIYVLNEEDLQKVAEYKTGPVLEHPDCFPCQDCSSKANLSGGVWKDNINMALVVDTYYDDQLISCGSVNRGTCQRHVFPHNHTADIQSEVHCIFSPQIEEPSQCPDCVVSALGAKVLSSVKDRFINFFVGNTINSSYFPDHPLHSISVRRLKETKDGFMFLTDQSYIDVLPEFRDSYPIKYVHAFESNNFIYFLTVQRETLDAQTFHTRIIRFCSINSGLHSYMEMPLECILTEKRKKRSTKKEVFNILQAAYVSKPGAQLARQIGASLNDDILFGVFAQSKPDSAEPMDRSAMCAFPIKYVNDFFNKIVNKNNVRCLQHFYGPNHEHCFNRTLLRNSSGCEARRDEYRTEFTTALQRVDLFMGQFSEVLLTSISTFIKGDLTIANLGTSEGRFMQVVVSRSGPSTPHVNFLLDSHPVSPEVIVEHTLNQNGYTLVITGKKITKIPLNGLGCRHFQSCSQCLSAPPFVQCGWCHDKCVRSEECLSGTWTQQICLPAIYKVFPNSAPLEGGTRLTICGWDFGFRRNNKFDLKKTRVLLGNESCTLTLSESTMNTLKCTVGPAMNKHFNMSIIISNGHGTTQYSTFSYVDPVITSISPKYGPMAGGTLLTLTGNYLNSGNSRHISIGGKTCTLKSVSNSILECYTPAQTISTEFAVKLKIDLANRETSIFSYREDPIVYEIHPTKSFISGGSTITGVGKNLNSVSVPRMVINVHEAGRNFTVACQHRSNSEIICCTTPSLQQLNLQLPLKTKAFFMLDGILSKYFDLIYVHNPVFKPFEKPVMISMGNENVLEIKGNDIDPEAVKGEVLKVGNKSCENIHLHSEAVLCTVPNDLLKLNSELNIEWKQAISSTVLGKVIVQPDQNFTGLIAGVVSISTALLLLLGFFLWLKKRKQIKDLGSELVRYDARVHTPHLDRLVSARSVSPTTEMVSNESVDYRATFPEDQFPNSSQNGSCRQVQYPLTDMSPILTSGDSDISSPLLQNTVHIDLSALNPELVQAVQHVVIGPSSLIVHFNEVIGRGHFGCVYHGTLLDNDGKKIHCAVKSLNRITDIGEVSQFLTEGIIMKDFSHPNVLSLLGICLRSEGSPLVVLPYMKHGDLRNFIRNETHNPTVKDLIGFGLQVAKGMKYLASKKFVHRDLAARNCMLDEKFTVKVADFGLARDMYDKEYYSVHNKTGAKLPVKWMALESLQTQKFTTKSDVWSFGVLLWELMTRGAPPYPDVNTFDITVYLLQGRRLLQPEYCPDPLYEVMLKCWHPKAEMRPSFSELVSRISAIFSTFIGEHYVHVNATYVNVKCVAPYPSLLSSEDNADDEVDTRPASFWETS
Chain of Angiopoietin-1 receptor (Q02763 whole entry): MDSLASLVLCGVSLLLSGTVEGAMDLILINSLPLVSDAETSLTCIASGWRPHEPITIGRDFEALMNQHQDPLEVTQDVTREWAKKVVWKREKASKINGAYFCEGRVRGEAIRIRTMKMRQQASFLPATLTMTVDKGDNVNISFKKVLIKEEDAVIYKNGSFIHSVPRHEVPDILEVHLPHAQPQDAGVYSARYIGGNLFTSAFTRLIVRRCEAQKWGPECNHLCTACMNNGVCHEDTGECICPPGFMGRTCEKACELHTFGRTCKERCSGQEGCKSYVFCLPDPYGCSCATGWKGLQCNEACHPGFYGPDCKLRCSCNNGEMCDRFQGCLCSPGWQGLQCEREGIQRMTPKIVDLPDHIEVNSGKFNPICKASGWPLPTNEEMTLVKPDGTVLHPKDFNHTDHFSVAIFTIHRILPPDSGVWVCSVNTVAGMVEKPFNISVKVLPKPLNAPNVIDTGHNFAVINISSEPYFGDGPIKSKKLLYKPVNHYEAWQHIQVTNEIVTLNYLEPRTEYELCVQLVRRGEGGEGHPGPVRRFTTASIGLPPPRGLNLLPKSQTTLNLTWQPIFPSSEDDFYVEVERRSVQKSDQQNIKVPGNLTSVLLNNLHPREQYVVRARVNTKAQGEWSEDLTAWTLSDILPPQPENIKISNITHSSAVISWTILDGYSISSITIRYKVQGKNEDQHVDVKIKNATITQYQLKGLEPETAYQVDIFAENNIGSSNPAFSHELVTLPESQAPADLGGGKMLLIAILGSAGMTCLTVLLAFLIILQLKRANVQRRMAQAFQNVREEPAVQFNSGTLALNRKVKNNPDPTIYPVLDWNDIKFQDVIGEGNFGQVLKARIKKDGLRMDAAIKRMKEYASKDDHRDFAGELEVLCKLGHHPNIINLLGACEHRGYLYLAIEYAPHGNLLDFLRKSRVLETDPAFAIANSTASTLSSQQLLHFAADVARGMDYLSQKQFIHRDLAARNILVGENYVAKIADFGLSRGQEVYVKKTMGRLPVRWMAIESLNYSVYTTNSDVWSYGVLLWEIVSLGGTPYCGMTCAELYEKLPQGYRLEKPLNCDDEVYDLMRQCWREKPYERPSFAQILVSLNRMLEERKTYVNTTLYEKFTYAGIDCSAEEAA
Chain of Vascular endothelial growth factor receptor 2 (P35968 whole entry): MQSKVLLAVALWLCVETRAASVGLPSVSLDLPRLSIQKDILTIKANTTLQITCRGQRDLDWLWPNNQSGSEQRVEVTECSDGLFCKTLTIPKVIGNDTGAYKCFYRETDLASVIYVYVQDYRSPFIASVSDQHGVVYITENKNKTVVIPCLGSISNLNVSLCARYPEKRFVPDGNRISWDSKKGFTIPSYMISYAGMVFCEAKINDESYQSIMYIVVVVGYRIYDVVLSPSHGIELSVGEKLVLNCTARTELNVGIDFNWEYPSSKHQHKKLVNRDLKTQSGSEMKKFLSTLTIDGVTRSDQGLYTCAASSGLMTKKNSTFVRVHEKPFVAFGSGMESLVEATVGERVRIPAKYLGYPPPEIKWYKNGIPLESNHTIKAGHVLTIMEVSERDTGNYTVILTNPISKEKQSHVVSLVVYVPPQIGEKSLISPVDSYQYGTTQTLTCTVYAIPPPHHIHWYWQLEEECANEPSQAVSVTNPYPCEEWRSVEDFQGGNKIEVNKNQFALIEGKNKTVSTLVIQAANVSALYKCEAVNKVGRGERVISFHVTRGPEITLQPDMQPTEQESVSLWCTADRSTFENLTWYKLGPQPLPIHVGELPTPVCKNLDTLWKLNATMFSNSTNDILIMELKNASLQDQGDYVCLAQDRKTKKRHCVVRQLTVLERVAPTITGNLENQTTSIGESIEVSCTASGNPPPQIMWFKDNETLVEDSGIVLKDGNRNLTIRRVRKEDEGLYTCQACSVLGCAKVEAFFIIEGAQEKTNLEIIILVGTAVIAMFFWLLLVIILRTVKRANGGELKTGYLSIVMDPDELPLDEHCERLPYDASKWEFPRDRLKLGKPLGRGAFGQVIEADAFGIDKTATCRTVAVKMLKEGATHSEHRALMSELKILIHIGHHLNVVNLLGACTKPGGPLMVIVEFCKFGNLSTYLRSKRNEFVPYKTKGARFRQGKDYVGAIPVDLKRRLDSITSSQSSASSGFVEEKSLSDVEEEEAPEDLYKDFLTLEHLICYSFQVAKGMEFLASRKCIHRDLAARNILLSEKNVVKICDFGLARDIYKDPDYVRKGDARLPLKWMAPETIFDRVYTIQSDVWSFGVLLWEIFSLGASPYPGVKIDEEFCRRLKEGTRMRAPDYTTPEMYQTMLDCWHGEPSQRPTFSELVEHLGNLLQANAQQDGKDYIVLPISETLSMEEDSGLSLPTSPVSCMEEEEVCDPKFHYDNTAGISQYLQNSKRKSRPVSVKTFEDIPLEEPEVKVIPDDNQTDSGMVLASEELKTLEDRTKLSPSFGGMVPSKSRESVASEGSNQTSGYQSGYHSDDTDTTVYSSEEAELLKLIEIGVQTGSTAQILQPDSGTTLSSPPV
Chain of Tyrosine-protein kinase Lck (P06239 whole entry): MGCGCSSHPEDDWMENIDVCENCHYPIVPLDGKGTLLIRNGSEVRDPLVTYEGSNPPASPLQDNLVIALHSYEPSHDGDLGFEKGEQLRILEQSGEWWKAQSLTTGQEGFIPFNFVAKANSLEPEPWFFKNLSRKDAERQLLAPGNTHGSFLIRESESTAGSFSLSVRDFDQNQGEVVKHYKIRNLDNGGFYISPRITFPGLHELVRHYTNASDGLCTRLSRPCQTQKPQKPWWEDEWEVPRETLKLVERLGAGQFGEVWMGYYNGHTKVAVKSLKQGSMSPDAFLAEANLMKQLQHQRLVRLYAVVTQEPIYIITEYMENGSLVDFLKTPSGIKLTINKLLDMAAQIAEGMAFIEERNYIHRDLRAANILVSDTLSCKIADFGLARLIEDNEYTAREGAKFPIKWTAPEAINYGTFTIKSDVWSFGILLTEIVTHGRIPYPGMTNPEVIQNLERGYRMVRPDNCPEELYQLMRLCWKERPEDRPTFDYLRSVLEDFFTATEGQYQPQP

| SMILES | solubility [4, 20] [µg/mL] | solubility [10, 21] [µg/mL] | IC50 [12] [nM] | IC50 [13] [nM] | IC50 (Angiopoietin-1 receptor) [nM] | solubility [16] [µg/mL] | IC50 [17] [nM] | IC50 (HUVEC [7]) [nM] | IC50 (HUVEC [14]) [nM] | other results |
| --- | --- | --- | --- | --- | --- | --- | --- | --- | --- | --- |
| COc1cc2nccc(Oc3ccc4c(c3)OCCN4C(=O)Nc3ccc(F)cc3)c2cc1OC | 41 (≈ 86.2 µM) | > 200 | 1100 | 3 | 1500 | 3.3 (≈ 6.94 µM) | 90 | 300 | 2 | bioavailability [1]: 81%; AUC(0-inf) [2]: 2600 ng·h/mL; microsomal CLint [3]: 74 µL/min/mg; half-life [5]: 3 h; microsomal CLint [6]: 17 µL/min/mg; Vd [8]: 2.1 L/kg; Cmax [9]: 410 ng/mL; Tmax [11]: 2.7 h; clearance [15]: 13.7 mL/min/kg |
| CNC(=O)c1cccc2cc(Oc3ccnc4cc(OC)c(OC)cc34)ccc12 | 3 (≈ 7.72 µM) | > 200 |  |  |  | 1.4 (≈ 3.6 µM) |  |  |  |  |
| CCNC(=O)N1CCOc2cc(Oc3ccnc4cc(OC)c(OC)cc34)ccc21 |  |  | 1400 | 1 | > 4000 |  | 1500 | 780 | 23 |  |
| COc1cc2nccc(Oc3ccc4c(c3)OCCN4C(=O)NC(C)C)c2cc1OC | 14 (≈ 33.1 µM) | > 200 | 1200 | 40 | > 4000 | 3 (≈ 7.08 µM) | 1000 | 1100 | 52 |  |
| CNC(=O)c1cc(Oc2ccc3c(c2)OCCN3C(=O)Nc2ccc(C)cc2)ccn1 |  |  | > 4000 | 62 | > 4000 |  | > 4000 | > 1000 | > 1000 |  |
| COc1cc2nccc(Oc3ccc4c(c3)OCCN4C(=O)Nc3ccc(Cl)cc3)c2cc1OC |  |  |  |  |  |  |  |  |  | bioavailability [1]: 95%; AUC(0-inf) [2]: 7900 ng·h/mL; microsomal CLint [3]: 44 µL/min/mg; solubility ([4]; simulated gi fluid): 33 µg/mL (≈ 67.1 µM); half-life [5]: 6.4 h; microsomal CLint [6]: < 14 µL/min/mg; Vd [8]: 1.8 L/kg; Cmax [9]: 810 ng/mL; solubility ([10]; buffer): 28 µg/mL (≈ 56.9 µM); Cmax [18]: 180 nM; Tmax [11]: 3.3 h; AUC [19]: 2.8 µM·h; clearance [15]: 4 mL/min/kg |
| Cc1ccc(NC(=O)N2CCOc3cc(Oc4ncnc5[nH]ccc45)ccc32)cc1 |  |  | > 4000 | 26 | > 4000 |  | > 4000 | > 1000 | 230 |  |
| CNC(=O)N1CCOc2cc(Oc3ccnc4cc(OC)c(OC)cc34)ccc21 | 130 (≈ 329 µM) | > 200 | > 4000 | 40 | > 4000 | 46 (≈ 116 µM) | 2400 | 370 | 100 |  |
| O=C(Nc1ccc(Cl)cc1)N1CCOc2cc(Oc3ncnc4[nH]ccc34)ccc21 |  |  | > 4000 | 77 | > 4000 |  | > 4000 | > 1000 | 230 |  |
| COc1cc2nccc(Oc3ccc4c(C(=O)Nc5ccc(F)cc5)cccc4c3)c2cc1OC | 1.3 (≈ 2.77 µM) | 67 (≈ 143 µM) |  |  |  | < 1 |  |  |  |  |
| COc1cc2nccc(Oc3ccc4c(c3)OCCN4C(=O)NCc3ccccc3)c2cc1OC |  |  | 1600 | 53 | > 4000 |  | 500 | > 1100 | 237 |  |
| COc1cc2nccc(Oc3ccc4c(C(=O)NC(C)C)cccc4c3)c2cc1OC | 5.6 (≈ 13.4 µM) | > 200 |  |  |  | < 1 |  |  |  |  |
| COc1cc2nccc(Oc3ccc4c(C(=O)Nc5ccc(C)cc5)cccc4c3)c2cc1OC | 9.4 (≈ 20.2 µM) | > 200 |  |  |  | < 1 |  |  |  |  |
| COc1cc2nccc(Oc3ccc4c(c3)OCCN4C(N)=O)c2cc1OC |  |  | > 4000 | 58 | > 4000 |  | > 4000 | 1100 | 280 |  |
| CNC(=O)c1cc(Oc2ccc3c(c2)OCCN3C(=O)Nc2ccc(Cl)cc2)ccn1 |  |  | > 4000 | 95 | > 4000 |  | > 4000 | > 1000 | > 1000 |  |
| COc1cc2nccc(Oc3ccc4c(C(=O)Nc5ccc(Cl)cc5)cccc4c3)c2cc1OC | 1.4 (≈ 2.89 µM) |  |  |  |  | < 1 |  |  | 8 |  |
| COc1cc2nccc(Oc3ccc4c(C(=O)Nc5cccc(Cl)c5)cccc4c3)c2cc1OC | 36 (≈ 74.2 µM) | 9.5 (≈ 19.6 µM) |  |  |  | < 1 |  |  |  |  |

Now from value to compound, other results behind:

| solubility [4, 20] [µg/mL] | solubility [10, 21] [µg/mL] | IC50 [12] [nM] | IC50 [13] [nM] | IC50 (Angiopoietin-1 receptor) [nM] | solubility [16] [µg/mL] | IC50 [17] [nM] | SMILES | IC50 (HUVEC [7]) [nM] | IC50 (HUVEC [14]) [nM] | other results |
| --- | --- | --- | --- | --- | --- | --- | --- | --- | --- | --- |
|  |  | 290 | 19 | 2200 |  | 2200 | COc1cc2nccc(Oc3ccc4c(c3)OCCN4C(=O)Nc3ccccc3Cl)c2cc1OC | 230 | 73 |  |
|  |  | 160 | 0.6 | 290 |  | 21 | COc1cc2nccc(Oc3ccc4c(c3)OCCN4C(=O)Nc3ccc(Cl)cc3)c2cc1C(N)=O | 290 | 1 | bioavailability [1]: 46%; AUC(0-inf) [2]: 4500 ng·h/mL; microsomal CLint [3]: 25 µL/min/mg; half-life [5]: 2.6 h; microsomal CLint [6]: 48 µL/min/mg; Vd [8]: 0.5 L/kg; Cmax [9]: 820 ng/mL; Tmax [11]: 2.3 h; clearance [15]: 3.17 mL/min/kg |
|  |  | 650 | 1 | 386 |  | 188 | COc1cc2nccc(Oc3ccc4c(c3)OCCN4C(=O)Nc3ccccc3)c2cc1OC | 340 | 0.6 | microsomal CLint [3]: 122 µL/min/mg; half-life [5]: 1.2 h; microsomal CLint [6]: 62 µL/min/mg; Vd [8]: 2.1 L/kg; clearance [15]: 30 mL/min/kg |
|  |  | 350 |  |  |  |  | COc1cc2nccc(Oc3ccc4c(c3)OCCN4C(=O)Nc3cccc(C)c3)c2cc1OC | 190 | 0.6 |  |
|  |  | 460 | 1 | 260 |  | 18 | COc1cc2nccc(Oc3ccc4c(c3)OCCN4C(=O)N[C@@H](C)c3ccccc3)c2cc1OC | 300 | 3 | microsomal CLint [3]: 188 µL/min/mg; half-life [5]: 2.3 h; microsomal CLint [6]: 543 µL/min/mg; Vd [8]: 1.4 L/kg; clearance [15]: 16.3 mL/min/kg |
|  |  | 260 | 0.5 | 430 |  | 19 | COc1cc2nccc(Oc3ccc4c(c3)OCCN4C(=O)Nc3ccc(C)cc3)c2cc1C(N)=O | 300 | 1 | bioavailability [1]: 28%; AUC(0-inf) [2]: 650 ng·h/mL; microsomal CLint [3]: 96 µL/min/mg; half-life [5]: 1.6 h; microsomal CLint [6]: 62 µL/min/mg; Vd [8]: 1.4 L/kg; Cmax [9]: 160 ng/mL; Tmax [11]: 2.3 h; clearance [15]: 14.3 mL/min/kg |
| 28 (≈ 56.9 µM) | 120 (≈ 244 µM) | 230 | 1 | 9 | < 1 | 4 | COc1cc2nccc(Oc3ccc4c(c3)OCCN4C(=O)Nc3cccc(Cl)c3)c2cc1OC | 220 | 0.4 |  |
|  |  | 410 | 1 | 1600 |  | 27 | COc1cc2nccc(Oc3ccc4c(c3)OCCN4C(=O)Nc3ccccc3C)c2cc1OC | 910 | 45 |  |
| 22 (≈ 46.7 µM) | > 200 | 370 | 0.2 | 1000 | < 1 | 63 | COc1cc2nccc(Oc3ccc4c(c3)OCCN4C(=O)Nc3ccc(C)cc3)c2cc1OC | 280 | 3 | bioavailability [1]: 47%; AUC(0-inf) [2]: 1300 ng·h/mL; microsomal CLint [3]: 104 µL/min/mg; half-life [5]: 4.4 h; microsomal CLint [6]: 31 µL/min/mg; Vd [8]: 2.8 L/kg; Cmax [9]: 300 ng/mL; Tmax [11]: 1 h; clearance [15]: 12 mL/min/kg |
|  |  | 500 | 26 | 1500 |  | 150 | COc1cc2nccc(Oc3ccc4c(c3)OCCN4C(=O)NCc3ccc(C)cc3)c2cc1OC | 1100 | 360 |  |
|  |  | 210 | 40 | > 4000 |  | 78 | COc1cc2nccc(Oc3ccc4c(c3)OCCN4C(=O)N[C@H](C)c3ccccc3)c2cc1OC | 1100 | 250 |  |
